# ChEMBL document CHEMBL4000163, “Pyrazole derived ultra-short antimicrobial peptidomimetics with potent anti-biofilm activity” (Eur J Med Chem, 2017)
# Activity calls are given as the source filed them. The calls are words filed in the database; no cut-off is given here.
# Experiments:
# [1] = test system: Escherichia coli; assay: Antimicrobial activity against Escherichia coli KCTC 1682 incubated for 18 to 20 hrs by broth microdilution assay; type: functional; conditions: read-out: MIC100
# Summary of the method: (§1)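 Broth microdilution in 1% peptone. Inoculum was 2 × 10⁶ CFU/mL mixed 1:1 with serial 2-fold peptide dilutions and incubated 18–20 h at 37 °C. Growth was read as absorbance at 600 nm; MIC is the lowest peptide concentration giving 100% growth inhibition.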
# [2] = test system: Pseudomonas aeruginosa; assay: Antimicrobial activity against Pseudomonas aeruginosa KCTC 1637 incubated for 18 to 20 hrs by broth microdilution assay; type: functional; conditions: read-out: MIC100; summary of the method: as §1
# [3] = test system: Staphylococcus epidermidis; assay: Antimicrobial activity against Staphylococcus epidermidis KCTC 1917 incubated for 18 to 20 hrs by broth microdilution assay; type: functional; conditions: read-out: MIC100; summary of the method: as §1
# [4] = test system: Staphylococcus aureus; assay: Antimicrobial activity against Staphylococcus aureus KCTC 1621 incubated for 18 to 20 hrs by broth microdilution assay; type: functional; conditions: read-out: MIC100; summary of the method: as §1
# [5] = Therapeutic index, ratio of MHC for sheep RBC to MIC for Staphylococcus epidermidis KCTC 1917
# [6] = Therapeutic index, ratio of MHC for sheep RBC to MIC for Staphylococcus aureus KCTC 1621
# [7] = test system: Pseudomonas aeruginosa; assay: Antibiofilm activity against multidrug-resistant Pseudomonas aeruginosa CCARM 2095 after 24 hrs by crystal violet staining based method; type: functional; conditions: CCARM 2095, 24 h
# Summary of the method: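 MDRPA 2095 (1×10^6 cfu/mL) in MHB with 0.2% glucose, 24 h at 37 °C with or without peptide (2-fold dilutions, 1-64 µg/mL), six wells each. Wells washed with PBS, methanol-fixed, stained with 0.1% crystal violet 5 min, stain resolubilized in 95% ethanol, absorbance at 600 nm.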
# [8] = test system: Escherichia coli; assay: Induction of inner membrane permeabilisation in Escherichia coli ML-35 assessed as ONPG hydrolysis up to 30 ug/ml by beta-galactosidase enzyme coupled spectrophotometric analysis; type: functional
# Summary of the method: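 E. coli ML-35 (constitutive cytoplasmic β-galactosidase, lactose permease-deficient) washed and resuspended to OD600 0.5 in 10 mM sodium phosphate pH 7.4, 100 mM NaCl, with 1.5 mM ONPG. o-Nitrophenol release tracked spectrophotometrically over time after peptide addition at various concentrations.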
# [9] = test system: Staphylococcus aureus; assay: Induction of cytoplasmic membrane depolarization in Staphylococcus aureus KCTC 1621 assessed as loss of membrane potential after 1 hr by DiSC3(5) dye based fluorescence assay; type: functional
# [10] = Therapeutic index, ratio of MHC for sheep RBC to geometric mean of MICs for four bacterial strains
# [11] = as above; remark: listed apart in the source
# [12] = test system: Pseudomonas aeruginosa; assay: Potency index, ratio of LL-37 MIC100 to compound MIC100 for Pseudomonas aeruginosa KCTC 1637; type: functional
# [13] = test system: Staphylococcus aureus; assay: Potency index, ratio of LL-37 MIC100 to compound MIC100 for Staphylococcus aureus KCTC 1621; type: functional
# [14] = test system: Staphylococcus aureus; assay: Potency index, ratio of melittin MIC100 to compound MIC100 for Staphylococcus aureus KCTC 1621; type: functional
# [15] = test system: Pseudomonas aeruginosa; assay: Potency index, ratio of melittin MIC100 to compound MIC100 for Pseudomonas aeruginosa KCTC 1637; type: functional
# [16] = test system: Enterococcus faecium; assay: Antibacterial activity against vancomycin-resistant Enterococcus faecium ATCC 51559 after 18 to 20 hrs by broth microdilution assay; type: functional; conditions: read-out: MIC100
# Summary of the method: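 Broth microdilution in 1% peptone: bacteria at 2 × 10⁶ CFU/mL mixed 1:1 with serial 2-fold peptide dilutions, 18-20 h at 37 °C; growth read as absorbance at 600 nm. MIC taken as lowest concentration giving 100% growth inhibition.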
# [17] = test system: Escherichia coli; assay: Induction of outer membrane permeabilization in Escherichia coli KCTC 1682 assessed as NPN uptake by spectrofluorophotometric analysis; type: functional
# Summary of the method: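 E. coli KCTC 1682 at OD600 0.05 in 5 mM HEPES pH 7.2 with 5 mM KCN; NPN 10 µM final, background fluorescence recorded (ex 350, em 420 nm). Peptide aliquots at various concentrations added and fluorescence followed over time until no further rise.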
# [18] = test system: Escherichia coli; assay: Antimicrobial activity against Escherichia coli KCTC 1682 using 4 hrs trypsin incubated compound measured after overnight incubation by radial diffusion assay; type: functional
# Summary of the method: (§2)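 Radial diffusion: mid-log cells (2×10^6 CFU/ml in LB) in 0.7% agarose. Peptide stock (10 mg/mL) added to trypsin in PBS (0.2 µg/mL), 4 h at 37 °C, stopped by liquid-nitrogen freezing; 10 µL on paper discs on the plates, overnight at 37 °C. Clearance-zone diameters measured.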
# [19] = test system: Staphylococcus aureus; assay: Antimicrobial activity against Staphylococcus aureus KCTC 1621 using 4 hrs trypsin incubated compound measured after overnight incubation by radial diffusion assay; type: functional; summary of the method: as §2
SMILES,MIC [1],MIC [2],MIC [3],MIC [4],other results
N=C(N)NCCC[C@H](NC(=O)c1nn(CCc2cccc3ccccc23)cc1NC(=O)[C@H](CCCNC(=N)N)NC(=O)c1nn(CCc2cccc3ccccc23)cc1NC(=O)[C@@H](N)CCCNC(=N)N)C(N)=O,32 µg/mL,8 µg/mL,32 µg/mL,4 µg/mL,
N=C(N)NCCC[C@@H]1NC(=O)c2nn(CCC(c3ccccc3)c3ccccc3)cc2NC(=O)CSCC(C(N)=O)NC(=O)[C@H](CCCNC(=N)N)NC(=O)c2nn(CCC(c3ccccc3)c3ccccc3)cc2NC1=O (some centres not stated),> 64 µg/mL,> 64 µg/mL,64 µg/mL,16 µg/mL,
CC[C@H](C)[C@H](NC(=O)[C@H](CCCCN)NC(=O)[C@H](CCC(=O)O)NC(=O)[C@H](CCCCN)NC(=O)[C@H](CO)NC(=O)[C@H](CCCCN)NC(=O)[C@H](CCCNC(=N)N)NC(=O)[C@H](Cc1ccccc1)NC(=O)[C@H](Cc1ccccc1)NC(=O)[C@H](CC(=O)O)NC(=O)CNC(=O)[C@H](CC(C)C)NC(=O)[C@@H](N)CC(C)C)C(=O)NCC(=O)N[C@@H](CCCCN)C(=O)N[C@@H](CCC(=O)O)C(=O)N[C@@H](Cc1ccccc1)C(=O)N[C@@H](CCCCN)C(=O)N[C@@H](CCCNC(=N)N)C(=O)N[C@H](C(=O)N[C@H](C(=O)N[C@@H](CCC(N)=O)C(=O)N[C@@H](CCCNC(=N)N)C(=O)N[C@H](C(=O)N[C@@H](CCCCN)C(=O)N[C@@H](CC(=O)O)C(=O)N[C@@H](Cc1ccccc1)C(=O)N[C@@H](CC(C)C)C(=O)N[C@@H](CCCNC(=N)N)C(=O)N[C@@H](CC(N)=O)C(=O)N[C@@H](CC(C)C)C(=O)N[C@H](C(=O)N1CCC[C@H]1C(=O)N[C@@H](CCCNC(=N)N)C(=O)N[C@H](C(=O)N[C@@H](CCC(=O)O)C(=O)N[C@@H](CO)C(=O)O)[C@@H](C)O)C(C)C)[C@@H](C)CC)C(C)C)[C@@H](C)CC [CATHELICIDIN],32 µg/mL,64 µg/mL,32 µg/mL,32 µg/mL,TI [5]: 25.6; TI [6]: 25.6; IC90 [7]: 64 µg/mL; Activity [8]: Active; Activity [9]: Active; TI [10]: 25.6; TI [11]: 25.6
CCC(CC)Cn1cc(N)c(C(=O)N[C@@H](CCCNC(=N)N)C(N)=O)n1,> 64 µg/mL,> 64 µg/mL,> 64 µg/mL,> 64 µg/mL,
N=C(N)NCCC[C@H](NC(=O)c1nn(CCC(c2ccccc2)c2ccccc2)cc1NC(=O)[C@@H](N)CCCNC(=N)N)C(N)=O,> 64 µg/mL,8 µg/mL,> 64 µg/mL,8 µg/mL,Ratio [12]: 4 - 8; Ratio [13]: 4 - 8; Ratio [14]: 2 - 4; Ratio [15]: 2 - 4
N=C(N)NCCC[C@H](NC(=O)c1nn(CCc2cccc3ccccc23)cc1NC(=O)[C@H](CCCNC(=N)N)NC(=O)c1nn(CCc2cccc3ccccc23)cc1NC(=O)[C@H](CCCNC(=N)N)NC(=O)c1nn(CCc2cccc3ccccc23)cc1N)C(N)=O,> 64 µg/mL,> 64 µg/mL,64 µg/mL,8 µg/mL,
N=C(N)NCCC[C@H](NC(=O)c1nn(CCC(c2ccccc2)c2ccccc2)cc1N)C(N)=O,> 64 µg/mL,32 µg/mL,> 64 µg/mL,> 64 µg/mL,
CC[C@H](C)[C@H](NC(=O)CN)C(=O)NCC(=O)N[C@@H](C)C(=O)N[C@H](C(=O)N[C@@H](CC(C)C)C(=O)N[C@@H](CCCCN)C(=O)N[C@H](C(=O)N[C@@H](CC(C)C)C(=O)N[C@H](C(=O)N[C@H](C(=O)NCC(=O)N[C@@H](CC(C)C)C(=O)N1CCC[C@H]1C(=O)N[C@@H](C)C(=O)N[C@@H](CC(C)C)C(=O)N[C@H](C(=O)N[C@@H](CO)C(=O)N[C@@H](Cc1c[nH]c2ccccc12)C(=O)N[C@H](C(=O)N[C@@H](CCCCN)C(=O)N[C@@H](CCCNC(=N)N)C(=O)N[C@@H](CCCCN)C(=O)N[C@@H](CCCNC(=N)N)C(=O)N[C@@H](CCC(N)=O)C(=O)N[C@@H](CCC(N)=O)C(N)=O)[C@@H](C)CC)[C@@H](C)CC)[C@@H](C)O)[C@@H](C)O)C(C)C)C(C)C [MELITTIN],,,,,TI [5]: 0.5; TI [6]: 0.5; MIC [16]: 16 µg/mL; Activity [17]: Dose-dependent effect; Activity [8]: Active; Activity [9]: Active; Activity [18]: inactive; Activity [19]: inactive; TI [10]: 0.5; TI [11]: 0.5
CCC(CC)Cn1cc(NC(=O)[C@@H](N)CCCNC(=N)N)c(C(=O)N[C@@H](CCCNC(=N)N)C(N)=O)n1,> 64 µg/mL,> 64 µg/mL,> 64 µg/mL,> 64 µg/mL,
N=C(N)NCCC[C@H](NC(=O)c1nn(CCC(c2ccccc2)c2ccccc2)cc1NC(=O)[C@H](CCCNC(=N)N)NC(=O)c1nn(CCC(c2ccccc2)c2ccccc2)cc1N)C(N)=O,32 µg/mL,32 µg/mL,32 µg/mL,8 µg/mL,
N=C(N)NCCC[C@H](NC(=O)c1nn(CCc2cccc3ccccc23)cc1NC(=O)[C@@H](N)CCCNC(=N)N)C(N)=O,> 64 µg/mL,> 64 µg/mL,> 64 µg/mL,32 µg/mL,
N=C(N)NCCC[C@H](NC(=O)c1nn(CCc2cccc3ccccc23)cc1N)C(N)=O,> 64 µg/mL,> 64 µg/mL,> 64 µg/mL,> 64 µg/mL,
N=C(N)NCCC[C@H](NC(=O)c1nn(CCC(c2ccccc2)c2ccccc2)cc1NC(=O)[C@H](CCCNC(=N)N)NC(=O)c1nn(CCC(c2ccccc2)c2ccccc2)cc1NC(=O)[C@H](CCCNC(=N)N)NC(=O)c1nn(CCC(c2ccccc2)c2ccccc2)cc1N)C(N)=O,64 µg/mL,> 64 µg/mL,64 µg/mL,32 µg/mL,
N=C(N)NCCC[C@H](NC(=O)c1nn(CCCc2ccccc2)cc1NC(=O)[C@@H](N)CCCNC(=N)N)C(N)=O,> 64 µg/mL,> 64 µg/mL,> 64 µg/mL,64 µg/mL,
N=C(N)NCCC[C@H](NC(=O)c1nn(CCCc2ccccc2)cc1N)C(N)=O,> 64 µg/mL,> 64 µg/mL,> 64 µg/mL,> 64 µg/mL,
